From ChEMBL document CHEMBL4196159 (ACS Med Chem Lett, 2018)
In brackets after ≈: the same amount, converted by molar mass.

Assays:
in vitro [1] = conditions: human, liver microsomes
physchem [2] = conditions: phosphate buffer, pH 7.4
physchem [3] = conditions: octanol/buffer, pH 7.4
in vitro [4] = conditions: rat, hepatocytes
[5] = Clearance in rat at 0.5 mg/kg, iv or 1 mg/kg, po; assay type: ADME, organism-based; conditions: in vivo
In short: (§1)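 Rats dosed 0.5 mg/kg i.v. and 1 mg/kg orally. Pharmacokinetic parameters taken from plasma levels.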

[6] = Volume of distribution at steady state in rat at 0.5 mg/kg, iv or 1 mg/kg, po; assay type: ADME, organism-based; conditions: in vivo, read-out: Vdss
In short: as §1

[7] = Oral bioavailability in rat at 1 mg/kg; assay type: ADME, organism-based; conditions: in vivo
In short: as §1

[8] = Intrinsic clearance in dog hepatocytes assessed per million cells at 1 uM measured after 30 mins by HPLC analysis; assay type: ADME, cell-based, Canis lupus familiaris, Hepatocyte; conditions: read-out: CLH
In short: (§2)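 Intrinsic clearance (Clint) measured in fresh dog hepatocytes or cryopreserved human hepatocytes.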

[9] = Intrinsic clearance in human cryopreserved hepatocytes assessed per million cells at 1 uM measured after 30 mins by HPLC analysis; assay type: ADME, cell-based, Hepatocyte; conditions: read-out: CLH
In short: as §2

[10] = Clearance in Han Wistar rat at 1 mg/kg, iv administered as bolus dose or 2 mg/kg, po; assay type: ADME, organism-based; conditions: in vivo
In short: (§3)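 Male Han Wistar rats and male Beagle dogs, at least n = 2. Compound given at 1 mg/kg i.v. Parameters derived from plasma concentrations.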

[11] = Volume of distribution in Han Wistar rat at 1 mg/kg, iv administered as bolus dose or 2 mg/kg, po; assay type: ADME, organism-based; conditions: in vivo
In short: as §3

[12] = Oral bioavailability in Han Wistar rat at 2 mg/kg; assay type: ADME, organism-based; conditions: in vivo
[13] = Terminal half life in Han Wistar rat at 1 mg/kg, iv administered as bolus dose; assay type: ADME, organism-based; conditions: in vivo, read-out: beta t1/2 (converted)
In short: as §3

[14] = Clearance in Beagle dog at 1 mg/kg, iv administered as bolus dose or 2 mg/kg, po; assay type: ADME, organism-based, Canis lupus familiaris; conditions: in vivo
In short: as §3

[15] = Volume of distribution in Beagle dog at 1 mg/kg, iv administered as bolus dose or 2 mg/kg, po; assay type: ADME, organism-based, Canis lupus familiaris; conditions: in vivo
In short: as §3

[16] = Oral bioavailability in Beagle dog at 2 mg/kg; assay type: ADME, organism-based, Canis lupus familiaris; conditions: in vivo
[17] = Terminal half life in Beagle dog at 1 mg/kg, iv administered as bolus dose; assay type: ADME, organism-based, Canis lupus familiaris; conditions: in vivo, read-out: beta t1/2 (converted)
In short: as §3

Mus musculus = experiment: Time at which plasma concentration stays above in-vitro cellular IC50 for ATM autophosphorylation at Ser1981 residue in human HT-29 cells in mouse at 10 mg/kg, po; assay type: ADME, organism-based; conditions: in vivo
In short: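 Mice given 10 mg/kg orally. Free plasma concentration over time compared with the in vitro cellular ATM IC50.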
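Throughout, for logD: Shake-flask partitioning between octanol and buffer, equilibrated for 30 min before measurement.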

COCc1ccc(-c2cc3c(N[C@@H](C)c4ccn(C)n4)c(C(N)=O)cnc3cc2F)cn1
microsomal CLint at 0.5 h, 1 µM (in vitro [1]): 15 µL/min/mg

C[C@H](Nc1c(C(N)=O)nnc2ccc(-c3ccc(OCCN(C)C)nc3)cc12)c1ccn(C)n1
solubility thermodynamic at 24 h (physchem [2]): 910 µM (≈ 419 µg/mL)
logD at 0.5 h (physchem [3]): 1.9
microsomal CLint at 0.5 h, 1 µM (in vitro [1]): 25 µL/min/mg
hepatocyte CLint at 0.5 h, 1 µM (in vitro [4]): 13 µL/min/1e6 cells

CNC(=O)c1nnc2ccc(-c3ccc(COC)nc3)cc2c1N[C@@H](C)C1CCOCC1
solubility thermodynamic at 24 h (physchem [2]): 34 µM (≈ 14.8 µg/mL)
logD at 0.5 h (physchem [3]): 3
microsomal CLint at 0.5 h, 1 µM (in vitro [1]): 42 µL/min/mg
hepatocyte CLint at 0.5 h, 1 µM (in vitro [4]): 5.8 µL/min/1e6 cells

CNC(=O)c1nnc2ccc(-c3ccc(OCCN(C)C)nc3)cc2c1N[C@@H](C)C1CCOCC1
solubility thermodynamic at 24 h (physchem [2]): 990 µM (≈ 474 µg/mL)
logD at 0.5 h (physchem [3]): 2.5
microsomal CLint at 0.5 h, 1 µM (in vitro [1]): 26 µL/min/mg
hepatocyte CLint at 0.5 h, 1 µM (in vitro [4]): 4.8 µL/min/1e6 cells

C[C@H](Nc1c(C(N)=O)nnc2ccc(-c3ccc(OCCCN4CCCC4)nc3)cc12)c1ccn(C)n1
solubility thermodynamic at 24 h (physchem [2]): 490 µM (≈ 245 µg/mL)
logD at 0.5 h (physchem [3]): 1.8
microsomal CLint at 0.5 h, 1 µM (in vitro [1]): 10 µL/min/mg
hepatocyte CLint at 0.5 h, 1 µM (in vitro [4]): 4.6 µL/min/1e6 cells

COCc1ccc(-c2ccc3nnc(C(N)=O)c(N[C@@H](C)C4CCOCC4)c3c2)cn1
clearance [5]: 21 mL/min/kg
Vd [6]: 0.7 L/kg
bioavailability [7]: 56%
solubility thermodynamic at 24 h (physchem [2]): > 1000 µM
logD at 0.5 h (physchem [3]): 2.7
microsomal CLint at 0.5 h, 1 µM (in vitro [1]): 33 µL/min/mg
hepatocyte CLint at 0.5 h, 1 µM (in vitro [4]): 5.6 µL/min/1e6 cells

Cc1cn(C)nc1[C@H](C)Nc1c(C(N)=O)nnc2ccc(-c3ccc(OCCCN4CCCC4)nc3)cc12
solubility thermodynamic at 24 h (physchem [2]): 510 µM (≈ 262 µg/mL)
logD at 0.5 h (physchem [3]): 2.1
microsomal CLint at 0.5 h, 1 µM (in vitro [1]): 40 µL/min/mg
hepatocyte CLint at 0.5 h, 1 µM (in vitro [4]): 8.1 µL/min/1e6 cells

COCc1ccc(-c2ccc3nnc(C(N)=O)c(N[C@@H](C)c4ccn(C)n4)c3c2)cn1
solubility thermodynamic at 24 h (physchem [2]): 76 µM (≈ 31.7 µg/mL)
logD at 0.5 h (physchem [3]): 3
microsomal CLint at 0.5 h, 1 µM (in vitro [1]): 14 µL/min/mg
hepatocyte CLint at 0.5 h, 1 µM (in vitro [4]): 4.9 µL/min/1e6 cells

Cc1cn(C)nc1[C@H](C)Nc1c(C(N)=O)nnc2ccc(-c3ccc(OCCCN(C)C)nc3)cc12
solubility thermodynamic at 24 h (physchem [2]): 290 µM (≈ 142 µg/mL)
logD at 0.5 h (physchem [3]): 2.1
microsomal CLint at 0.5 h, 1 µM (in vitro [1]): 27 µL/min/mg
hepatocyte CLint at 0.5 h, 1 µM (in vitro [4]): 12 µL/min/1e6 cells

C[C@H](Nc1c(C(N)=O)nnc2ccc(-c3ccc(OCCCN4CCCC4)nc3)cc12)C1CCOCC1
solubility thermodynamic at 24 h (physchem [2]): 620 µM (≈ 313 µg/mL)
logD at 0.5 h (physchem [3]): 1.9
microsomal CLint at 0.5 h, 1 µM (in vitro [1]): 23 µL/min/mg
hepatocyte CLint at 0.5 h, 1 µM (in vitro [4]): 1.9 µL/min/1e6 cells

CNC(=O)c1nnc2ccc(-c3ccc(OCCCN(C)C)nc3)cc2c1N[C@@H](C)c1nn(C)cc1C
solubility thermodynamic at 24 h (physchem [2]): 620 µM (≈ 312 µg/mL)
logD at 0.5 h (physchem [3]): 2.3
microsomal CLint at 0.5 h, 1 µM (in vitro [1]): 33 µL/min/mg
hepatocyte CLint at 0.5 h, 1 µM (in vitro [4]): 6.7 µL/min/1e6 cells

COCc1ccc(-c2ccc3nnc(C(N)=O)c(N[C@@H](C)c4nn(C)cc4C)c3c2)cn1
solubility thermodynamic at 24 h (physchem [2]): 8 µM (≈ 3.45 µg/mL)
logD at 0.5 h (physchem [3]): 2.8
microsomal CLint at 0.5 h, 1 µM (in vitro [1]): 31 µL/min/mg
hepatocyte CLint at 0.5 h, 1 µM (in vitro [4]): 18 µL/min/1e6 cells

C[C@H](Nc1c(C(N)=O)nnc2ccc(-c3ccc(NCCN(C)C)nc3)cc12)C1CCOCC1
solubility thermodynamic at 24 h (physchem [2]): > 1000 µM
logD at 0.5 h (physchem [3]): 2
microsomal CLint at 0.5 h, 1 µM (in vitro [1]): 18 µL/min/mg
hepatocyte CLint at 0.5 h, 1 µM (in vitro [4]): 4.2 µL/min/1e6 cells

C[C@H](Nc1c(C(N)=O)nnc2ccc(-c3ccc(OCCCN(C)C)nc3)cc12)C1CCOCC1
hepatocyte CLint at 1 µM [8]: 5.1 µL/min/1e6 cells
hepatocyte CLint at 1 µM [9]: 2.8 µL/min/1e6 cells
clearance [10]: 25 mL/min/kg
Vd [11]: 5.5 L/kg
bioavailability [12]: 26%
half-life [13]: 4.1 h
clearance [14]: 49 mL/min/kg
Vd [15]: 20 L/kg
bioavailability [16]: 43%
half-life [17]: 6.2 h
solubility thermodynamic at 24 h (physchem [2]): 870 µM (≈ 416 µg/mL)
logD at 0.5 h (physchem [3]): 1.9
microsomal CLint at 0.5 h, 1 µM (in vitro [1]): 28 µL/min/mg
hepatocyte CLint at 0.5 h, 1 µM (in vitro [4]): 3.4 µL/min/1e6 cells

C[C@H](Nc1c(C(N)=O)nnc2ccc(-c3ccc(OCCCN(C)C)nc3)cc12)c1ccn(C)n1
solubility thermodynamic at 24 h (physchem [2]): 65 µM (≈ 30.8 µg/mL)
logD at 0.5 h (physchem [3]): 1.7
microsomal CLint at 0.5 h, 1 µM (in vitro [1]): 10 µL/min/mg
hepatocyte CLint at 0.5 h, 1 µM (in vitro [4]): 7 µL/min/1e6 cells

COCc1ccc(-c2ccc3ncc(C(N)=O)c(N[C@@H](C)C4CCOCC4)c3c2)cn1
microsomal CLint at 0.5 h, 1 µM (in vitro [1]): 26 µL/min/mg
hepatocyte CLint at 0.5 h, 1 µM (in vitro [4]): < 5.3 µL/min/1e6 cells

CNC(=O)c1nnc2ccc(-c3ccc(OCCCN(C)C)nc3)cc2c1N[C@@H](C)C1CCOCC1
hepatocyte CLint at 1 µM [8]: 8.8 µL/min/1e6 cells
hepatocyte CLint at 1 µM [9]: 4.1 µL/min/1e6 cells
clearance [10]: 7.8 mL/min/kg
Vd [11]: 2.8 L/kg
bioavailability [12]: 41%
half-life [13]: 5.6 h
clearance [14]: 48 mL/min/kg
Vd [15]: 14 L/kg
bioavailability [16]: 35%
half-life [17]: 4.7 h
Time (Mus musculus): > 12 h
solubility thermodynamic at 24 h (physchem [2]): 880 µM (≈ 434 µg/mL)
logD at 0.5 h (physchem [3]): 2.3
microsomal CLint at 0.5 h, 1 µM (in vitro [1]): 22 µL/min/mg
hepatocyte CLint at 0.5 h, 1 µM (in vitro [4]): 5.7 µL/min/1e6 cells
